Assay results reported in ChEMBL document CHEMBL2321794, “Evaluation of difluoromethyl ketones as agonists of the γ-aminobutyric acid type B (GABAB) receptor” (J Med Chem, 2013).
Calls of active or inactive are those of the source. The rule behind the calls is not given here.

How the values were obtained:
[1] = system: HEK293; test: Cytotoxicity against HEK293 cells expressing human GABA-B B1/B2 receptor gene after 3 hrs by MTS assay; assay type: cell-based; settings: hek293, 3 h
How it was run: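 MTS viability in HEK293 cells stably expressing human GABA-B1/B2 with Cre-luc reporter: about 65000 cells/well plated overnight, treated 3 h at 37 °C, 5% CO2 in Optimem, in triplicate. CellTiter Aqueous One reagent then added for 1.5 h; absorbance read at 490 nm.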

[2] = target: GABA-A receptor; alpha-1/beta-2/gamma-2 (Rattus norvegicus, UniProt P18508+P62813+P63138); test: Agonist activity at rat GABA-A alpha1beta2gamma2 receptor expressed in human TSA201 cells by whole cell voltage-clamp method; assay type: cell-based
How it was run: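 Whole-cell voltage clamp at rt, holding potential −60 mV, in tsA201 cells transiently transfected (calcium phosphate) with rat α1, β2, γ2s subunits plus GFP (1:1:5:1); recorded the day after replating. Compounds applied at 100 μM via gap-free protocol; currents compared with response to 100 μM GABA. Intracellular NMDG-Cl/CsCl pH 7.2; extracellular NaCl/HEPES pH 7.4; 1 kHz filtering and sampling.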

[3] = target: GABA-B receptor (Homo sapiens, UniProt O75899+Q9UBS5); test: Agonist activity at human GABA-B B1/B2 receptor expressed in HEK293 cells assessed as inhibition of forskolin-stimulated cAMP accumulation after 3 hrs by luciferase reporter gene assay; assay type: functional, cell-based
[4] = system: Mus musculus; test: Anxiolytic activity in high alcohol preferring-2 mouse assessed as reduction of startle response under noise alone condition at 12.5 mg/kg, ip treated 25 mins prior to test; assay type: functional, organism-based; design: dose 12.5 mg/kg
How it was run: (§1)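 Experimentally naive HAP2 mice (16 male, 16 female, 316–332 days old). Given ip at 10 mL/kg in 10% DMSO/45% (w/v) 2-hydroxypropyl-β-cyclodextrin in distilled water, 25 min before the test. Conditioning 24 h prior: 40 trials of 30 s, 7 W light paired with 0.5 s, 0.8 mA foot shock at 2 min intervals. Startle force in grams excluding body weight, 70–71 dB background, sexes pooled.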

[5] = system: Mus musculus; test: Anxiolytic activity in high alcohol preferring-2 mouse assessed as reduction of startle response under light and noise condition at 12.5 mg/kg, ip treated 25 mins prior to test; assay type: functional, organism-based; design: dose 12.5 mg/kg; how it was run: as §1
[6] = target: T1, GABA-A receptor; alpha-1/beta-2/gamma-2 (Rattus norvegicus) (UniProt P18508+P62813+P63138); test: Agonist activity at rat GABA-Aalpha1beta2gamma2 activity expressed in human TSA201 cells assessed as potentiation of 100 uM GABA-induced current amplitude at 100 uM by whole cell voltage-clamp method; assay type: cell-based
How it was run: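 Same whole-cell clamp setup (rat α1β2γ2s in tsA201, −60 mV, rt): 100 μM GABA, near-saturating, co-applied with 100 μM compound versus GABA alone; normalized current amplitude, mean ± SE, N = 5.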

[7] = system: Mus musculus; test: Anxiolytic activity in high alcohol preferring-2 mouse assessed as reduction of startle response under light and noise condition at 36 mg/kg, ip treated 25 mins prior to test; assay type: functional, organism-based; design: dose 36 mg/kg
How it was run: (§2)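 HAP2 mice, experimentally naive (16 male, 16 female, 316–332 days old), given compound ip at 10 mL/kg in 10% DMSO/45% (w/v) 2-hydroxypropyl-β-cyclodextrin in water, 25 min before test. Conditioning: 40 trials of 30 s light paired with 0.5 s, 0.8 mA foot shock; test 24 h later. Startle force in grams on noise-alone and light + noise trials, 70–71 dB background; sexes pooled.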

[8] = system: Mus musculus; test: Anxiolytic activity in high alcohol preferring-2 mouse assessed as reduction of startle response under noise alone condition at 36 mg/kg, ip treated 25 mins prior to test; assay type: functional, organism-based; design: dose 36 mg/kg; how it was run: as §2
[9] = target: T1, GABA-A receptor; alpha-1/beta-2/gamma-2 (Rattus norvegicus); test: Agonist activity at rat GABA-Aalpha1beta2gamma2 activity expressed in human TSA201 cells assessed as potentiation of 1 uM GABA-induced current amplitude at 100 uM by whole cell voltage-clamp method; assay type: cell-based
How it was run: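 Modulation test on tsA201 cells expressing rat α1β2γ2s GABA-A receptor under whole-cell voltage clamp at −60 mV, rt: 1 μM GABA applied alone or simultaneously with 100 μM compound; current amplitude normalized, mean ± SE, N = 5 cells.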

[10] = system: Mus musculus; test: Anxiolytic activity in high alcohol preferring-2 mouse assessed as reduction of startle response under light and noise condition at 7.5 mg/kg, ip treated 25 mins prior to test; assay type: functional; settings: route intraperitoneal
How it was run: (§3)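 Male and female HAP2 mice (7 of each, 133–142 days old) with prior startle testing, prepulse testing and vehicle or drug injections, followed by a 15-day washout and counterbalancing. Dosed ip (10 mL/kg, distilled water vehicle) 25 min before the test session. Light (30 s, 7 W) was paired with foot shock (0.5 s, 0.8 mA; 40 trials) 24 h earlier. Startle force in grams, sexes pooled, mean ± SEM.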

[11] = system: Mus musculus; test: Anxiolytic activity in high alcohol preferring-2 mouse assessed as reduction of startle response under noise alone condition at 7.5 mg/kg, ip treated 25 mins prior to test; assay type: functional; settings: route intraperitoneal; how it was run: as §3

Chain of GABA-A receptor; alpha-1/beta-2/gamma-2 (P18508 whole entry): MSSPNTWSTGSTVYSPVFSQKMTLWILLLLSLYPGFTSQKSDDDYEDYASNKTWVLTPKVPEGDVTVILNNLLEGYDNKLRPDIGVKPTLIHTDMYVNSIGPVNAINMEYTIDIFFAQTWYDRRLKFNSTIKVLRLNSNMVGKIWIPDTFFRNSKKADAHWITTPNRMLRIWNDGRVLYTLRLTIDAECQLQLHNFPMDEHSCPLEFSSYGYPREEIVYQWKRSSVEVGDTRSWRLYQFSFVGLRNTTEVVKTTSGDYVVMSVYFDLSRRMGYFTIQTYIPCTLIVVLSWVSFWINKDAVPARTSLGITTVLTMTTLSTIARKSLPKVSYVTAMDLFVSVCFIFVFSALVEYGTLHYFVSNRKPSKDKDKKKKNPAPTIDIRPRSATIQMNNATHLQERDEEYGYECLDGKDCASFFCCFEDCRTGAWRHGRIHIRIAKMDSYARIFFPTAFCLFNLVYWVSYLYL
Chain of GABA-A receptor; alpha-1/beta-2/gamma-2 (P62813 whole entry): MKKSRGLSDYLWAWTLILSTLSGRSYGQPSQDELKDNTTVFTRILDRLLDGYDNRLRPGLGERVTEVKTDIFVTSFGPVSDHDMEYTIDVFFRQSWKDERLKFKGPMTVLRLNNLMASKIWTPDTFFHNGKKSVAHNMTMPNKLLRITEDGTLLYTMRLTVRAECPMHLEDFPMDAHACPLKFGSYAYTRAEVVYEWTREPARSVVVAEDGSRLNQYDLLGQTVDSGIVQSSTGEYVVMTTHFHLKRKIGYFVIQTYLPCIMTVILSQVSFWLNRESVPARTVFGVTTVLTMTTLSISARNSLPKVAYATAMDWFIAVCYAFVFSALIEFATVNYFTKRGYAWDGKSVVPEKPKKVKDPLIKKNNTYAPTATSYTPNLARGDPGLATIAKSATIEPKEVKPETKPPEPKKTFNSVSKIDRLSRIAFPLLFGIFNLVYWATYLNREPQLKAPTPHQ
Chain of GABA-A receptor; alpha-1/beta-2/gamma-2 (P63138 whole entry): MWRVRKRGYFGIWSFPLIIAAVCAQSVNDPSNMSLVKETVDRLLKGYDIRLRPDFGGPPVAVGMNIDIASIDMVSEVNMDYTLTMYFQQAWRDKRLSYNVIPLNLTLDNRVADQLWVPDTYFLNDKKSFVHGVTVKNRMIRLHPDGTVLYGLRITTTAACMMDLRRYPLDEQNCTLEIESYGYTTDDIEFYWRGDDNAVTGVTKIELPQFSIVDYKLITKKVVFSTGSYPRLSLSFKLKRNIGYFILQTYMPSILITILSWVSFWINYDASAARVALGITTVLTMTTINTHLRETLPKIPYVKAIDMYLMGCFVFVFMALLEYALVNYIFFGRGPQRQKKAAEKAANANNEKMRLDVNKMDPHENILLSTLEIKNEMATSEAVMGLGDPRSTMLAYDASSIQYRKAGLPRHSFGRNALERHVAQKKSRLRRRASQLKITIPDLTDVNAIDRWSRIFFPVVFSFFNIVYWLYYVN
Chain of GABA-B receptor (Q9UBS5 whole entry): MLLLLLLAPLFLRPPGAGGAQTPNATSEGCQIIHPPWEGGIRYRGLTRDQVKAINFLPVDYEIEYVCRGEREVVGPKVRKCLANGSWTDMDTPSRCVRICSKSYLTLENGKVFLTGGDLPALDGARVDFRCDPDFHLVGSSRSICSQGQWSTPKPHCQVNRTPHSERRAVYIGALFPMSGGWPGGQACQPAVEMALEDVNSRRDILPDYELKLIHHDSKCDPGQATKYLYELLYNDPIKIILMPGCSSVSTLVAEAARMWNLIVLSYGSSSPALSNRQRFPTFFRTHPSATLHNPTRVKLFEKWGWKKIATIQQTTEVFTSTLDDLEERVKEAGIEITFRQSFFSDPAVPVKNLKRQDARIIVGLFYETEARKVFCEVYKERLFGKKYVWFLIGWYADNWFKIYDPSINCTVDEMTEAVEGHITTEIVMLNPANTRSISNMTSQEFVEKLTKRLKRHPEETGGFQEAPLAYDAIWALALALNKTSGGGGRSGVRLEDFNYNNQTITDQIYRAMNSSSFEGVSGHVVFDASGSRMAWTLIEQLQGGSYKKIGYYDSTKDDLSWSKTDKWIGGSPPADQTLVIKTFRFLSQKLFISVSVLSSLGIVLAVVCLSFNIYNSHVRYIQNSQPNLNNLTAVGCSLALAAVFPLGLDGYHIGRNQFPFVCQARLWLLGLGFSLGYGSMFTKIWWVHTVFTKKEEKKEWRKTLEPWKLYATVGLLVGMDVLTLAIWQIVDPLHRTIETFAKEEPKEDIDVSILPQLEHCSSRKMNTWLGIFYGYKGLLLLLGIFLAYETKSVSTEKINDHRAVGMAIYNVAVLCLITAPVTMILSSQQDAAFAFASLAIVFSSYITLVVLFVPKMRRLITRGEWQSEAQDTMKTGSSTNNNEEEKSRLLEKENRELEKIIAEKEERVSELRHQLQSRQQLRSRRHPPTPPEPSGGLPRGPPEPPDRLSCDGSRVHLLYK
Chain of GABA-B receptor (O75899 whole entry): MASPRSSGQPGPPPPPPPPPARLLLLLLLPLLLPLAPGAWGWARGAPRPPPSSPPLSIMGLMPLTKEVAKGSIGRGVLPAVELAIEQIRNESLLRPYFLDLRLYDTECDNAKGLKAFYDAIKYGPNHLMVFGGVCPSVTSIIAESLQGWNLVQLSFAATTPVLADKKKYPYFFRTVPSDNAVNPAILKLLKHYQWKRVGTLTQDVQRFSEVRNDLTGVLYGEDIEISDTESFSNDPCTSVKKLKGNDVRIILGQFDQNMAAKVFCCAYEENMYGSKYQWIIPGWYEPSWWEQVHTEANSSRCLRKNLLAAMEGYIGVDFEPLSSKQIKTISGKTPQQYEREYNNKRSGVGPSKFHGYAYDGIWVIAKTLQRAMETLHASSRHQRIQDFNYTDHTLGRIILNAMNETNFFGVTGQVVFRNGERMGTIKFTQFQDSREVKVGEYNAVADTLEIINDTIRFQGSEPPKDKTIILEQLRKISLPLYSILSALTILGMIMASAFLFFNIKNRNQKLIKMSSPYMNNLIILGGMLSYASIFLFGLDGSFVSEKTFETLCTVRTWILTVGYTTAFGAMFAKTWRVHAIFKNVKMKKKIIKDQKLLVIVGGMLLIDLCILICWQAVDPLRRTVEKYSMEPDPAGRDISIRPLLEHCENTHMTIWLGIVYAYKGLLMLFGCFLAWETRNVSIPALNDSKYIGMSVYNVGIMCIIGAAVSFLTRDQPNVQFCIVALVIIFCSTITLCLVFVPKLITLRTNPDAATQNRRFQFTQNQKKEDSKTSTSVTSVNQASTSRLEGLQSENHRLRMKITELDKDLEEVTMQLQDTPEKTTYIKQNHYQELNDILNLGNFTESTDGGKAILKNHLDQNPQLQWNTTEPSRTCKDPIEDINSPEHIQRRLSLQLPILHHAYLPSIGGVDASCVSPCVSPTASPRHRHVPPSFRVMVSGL

SMILES: CC(=O)c1ccc(C(O)C(F)(F)C(=O)C23CC4CC(CC(C4)C2)C3)cc1 (stereo unspecified)
- Activity [1]: Non-toxic

SMILES: CC1(C)C2CCC(C(O)C(F)(F)C(=O)c3ccc4c(c3)OCO4)C1C2 (racemic)
- Activity [1]: Toxic

SMILES: CC(=O)c1ccc(C(O)C(F)(F)C(=O)C23CC4CC(CC(C4)C2)C3)cc1 (racemic) [listing 1 of 2 here]
- EC50 [2]: > 100 µM

SMILES: O=C(C12CC3CC(CC(C3)C1)C2)C(F)(F)C(O)/C=C/c1ccccc1 (racemic)
- EC50 [3]: 40 µM
- EC50 [2]: > 100 µM

SMILES: CC(=O)c1ccc(C(O)CC(=O)C23CC4CC(CC(C4)C2)C3)cc1 (racemic)
- EC50 [3]: > 100 µM

SMILES: COc1ccc(C(O)C(F)(F)C(=O)c2ccc3ccccc3c2)cc1 (racemic)
- EC50 [2]: > 100 µM

SMILES: CCC/C=C/C(O)C(F)(F)C(=O)c1ccc2ccccc2c1 (racemic)
- EC50 [2]: > 100 µM

SMILES: C/C=C/C=C/C(O)C(F)(F)C(=O)c1ccc2ccccc2c1 (racemic)
- EC50 [2]: > 100 µM

SMILES: O=C(c1ccc2ccccc2c1)C(F)(F)C(O)C1CCCCC1 (racemic)
- EC50 [2]: > 100 µM

SMILES: C/C=C/C=C/C(O)C(F)(F)C(=O)/C=C/CCCC (racemic)
- EC50 [3]: > 100 µM

SMILES: CC(C)(C)c1cc(C(C)(C)C)c2c(c1)C(O)(C(F)(F)F)C(=O)O2 (racemic)
- Activity [4]: Active
- EC50 [2]: > 100 µM
- Activity [5]: Active

SMILES: CC(=O)c1ccc(C(O)C(F)(F)C(=O)C23CC4CC(CC(C4)C2)C3)cc1 (racemic) [listing 2 of 2 here]
- Activity [6]: inactive
- Activity [7]: Active
- Activity [8]: Active
- Activity [9]: inactive

SMILES: NCC(CC(=O)O)c1ccc(Cl)cc1 (racemic) [BACLOFEN]
- Activity [10]: 26.3 g
- Activity [11]: 8.1 g
- EC50 [2]: > 100 µM
